According to ChEMBL document CHEMBL3124863, “Structural modifications of neuroprotective anti-Parkinsonian (-)-N6-(2-(4-(biphenyl-4-yl)piperazin-1-yl)-ethyl)-N6-propyl-4,5,6,7-tetrahydrobenzo[d]thiazole-2,6-diamine (D-264): an effort toward the improvement of in vivo efficacy of the parent molecule” (J Med Chem, 2014):
Active and inactive are the calls of the source. No cut-off for these calls is given here.

Assays:
D(2) dopamine receptor [1] = biological target: D(2) dopamine receptor (Rattus norvegicus, UniProt P61169); assay: Displacement of [3H]spiroperidol from rat dopamine D2L receptor expressed in HEK293 cells; format: cell-based
D(2) dopamine receptor (Rattus norvegicus, UniProt P61169), sequence (P61169 whole entry): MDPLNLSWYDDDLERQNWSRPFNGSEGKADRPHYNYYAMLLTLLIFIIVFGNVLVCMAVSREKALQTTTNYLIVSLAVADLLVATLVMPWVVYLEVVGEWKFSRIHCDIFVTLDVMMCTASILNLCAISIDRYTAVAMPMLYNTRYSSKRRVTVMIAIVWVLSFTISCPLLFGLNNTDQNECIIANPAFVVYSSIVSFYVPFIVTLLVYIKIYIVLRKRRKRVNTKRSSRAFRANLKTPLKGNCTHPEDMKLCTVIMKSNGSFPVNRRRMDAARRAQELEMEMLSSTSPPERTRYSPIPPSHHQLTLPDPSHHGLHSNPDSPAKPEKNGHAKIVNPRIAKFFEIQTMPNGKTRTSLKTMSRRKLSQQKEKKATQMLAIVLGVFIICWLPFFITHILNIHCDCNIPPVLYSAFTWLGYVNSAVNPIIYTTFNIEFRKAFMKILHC
Outline: (§1)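 Inhibition of [3H]spiroperidol (16.2 Ci/mmol) binding to rat D2 or D3 receptors expressed in HEK-293 cells. Buffer contains 0.9% NaCl; "high [radioligand]" protocol. IC50 converted to Ki by Cheng–Prusoff. Means ± SEM of 3–6 experiments, each in triplicate.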

D(3) dopamine receptor [2] = biological target: D(3) dopamine receptor (Rattus norvegicus, UniProt P19020); assay: Displacement of [3H]spiroperidol from rat dopamine D3 receptor expressed in HEK293 cells; format: cell-based; outline: as §1
D(3) dopamine receptor (Rattus norvegicus, UniProt P19020), sequence (P19020 whole entry): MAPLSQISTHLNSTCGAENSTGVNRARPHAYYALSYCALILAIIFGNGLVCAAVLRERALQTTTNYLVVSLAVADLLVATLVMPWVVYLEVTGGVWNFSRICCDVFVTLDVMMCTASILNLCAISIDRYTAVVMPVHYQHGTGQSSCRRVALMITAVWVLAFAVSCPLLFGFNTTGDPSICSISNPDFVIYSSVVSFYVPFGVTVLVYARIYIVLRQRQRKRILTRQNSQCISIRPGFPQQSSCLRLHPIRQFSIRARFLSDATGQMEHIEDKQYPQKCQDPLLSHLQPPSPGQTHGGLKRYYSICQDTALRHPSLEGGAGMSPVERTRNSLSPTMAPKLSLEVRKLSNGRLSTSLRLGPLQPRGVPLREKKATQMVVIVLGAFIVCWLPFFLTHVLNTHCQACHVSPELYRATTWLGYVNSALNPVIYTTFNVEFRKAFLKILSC

Rattus norvegicus [3] = species on record: Rattus norvegicus; assay: Selectivity ratio of Ki for rat dopamine D2L receptor to Ki for rat dopamine D3 receptor; outline: as §1
Rattus norvegicus [4] = assay: Antiparkinsonian activity in 6-OHDA-lesioned Sprague-Dawley rat assessed as stimulation of rotational activity at 10 umol/kg measured up to 12 hrs; format: functional, organism-based
Outline: (§2)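 Male Sprague–Dawley rats (290–320 g) with a left medial forebrain bundle 6-OHDA lesion, confirmed by apomorphine challenge. Drug given i.p. in water/saline; vehicle controls. Contralateral (clockwise) rotations counted in a rotometry harness chamber in 30-min bins over up to 12 h. Doses 5 or 10 μmol/kg. Mean ± SEM of 3–4 rats; ANOVA with Dunnett's test.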

[5] = tested on: Radical scavenging activity; assay: Antioxidant activity assessed as inhibition of DPPH free radical scavenging activity; format: functional
Outline: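 Compounds in methanol (20–250 μM solutions) mixed 1:1 with 200 μM methanolic DPPH. Shaken 25 min at 30 °C, absorbance read at 517 nm. Methanol-only wells used for background; ascorbic acid as standard. % scavenging = (control A − sample A)/control A × 100.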

Rattus norvegicus [6] = assay: Antiparkinsonian activity in Sprague-Dawley rat assessed as reversal of reserpine-induced akinesia at 5 umol/kg, sc administered in deionized water measured up to 400 mins; format: functional, organism-based
Outline: (§3)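 Male Sprague–Dawley rats (220–225 g) given reserpine 5 mg/kg s.c. 18 h before test drug. After 1 h acclimatization, drug given at 5 μmol/kg (i.p., or s.c. for ropinirole). Horizontal activity counted by infrared beam breaks for 6 h in 30-min intervals, compared with reserpine controls. n = 4; ANOVA with Dunnett's test.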

Rattus norvegicus [7] = assay: Antiparkinsonian activity in 6-OHDA-lesioned Sprague-Dawley rat assessed as stimulation of rotational activity at 2.5 umol/kg measured for 5 hrs in presence of haloperidol; format: functional, organism-based
Rattus norvegicus [8] = assay: Antiparkinsonian activity in Sprague-Dawley rat assessed as reversal of reserpine-induced akinesia at 5 umol/kg, ip administered in deionized water measured up to 400 mins; format: functional, organism-based; outline: as §3
MN9D [9] = assay: Neuroprotective activity in mouse MN9D cells assessed as protection against MPP+-induced toxicity pretreated for 1 hr followed by MPP+-challenge measured after 24 hrs by MTT assay; format: functional, cell-based
Outline: (§4)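 MN9D mouse dopaminergic hybridoma cells seeded at 1 × 10^4 per well on poly-L-lysine and equilibrated 40 h. Pretreated 1 h with compound (0.001–20 μM), then cotreated with 100 μM MPP+ for 24 h at 37 °C. Viability by MTT (0.5 mg/mL final, 3 h), formazan in DMSO/methanol, A570–A690. Means ± SD of three experiments in 4–6 replicates; ANOVA with Tukey's test.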

Rattus norvegicus [10] = assay: Antiparkinsonian activity in Sprague-Dawley rat assessed as reversal of reserpine-induced akinesia at 5 umol/kg, ip administered in 10% beta-hydroxy cyclodextrin solution measured up to 400 mins; format: functional, organism-based; outline: as §3
Rattus norvegicus [11] = assay: Antiparkinsonian activity in 6-OHDA-lesioned Sprague-Dawley rat assessed as stimulation of rotational activity at 6.56 mg/kg, ip measured for 10 hrs; format: functional, organism-based; parameters: dose 6.56 mg/kg; outline: as §2
Homo sapiens = species on record: Homo sapiens; assay: Selectivity ratio of EC50 for human dopamine D2 receptor to EC50 for human dopamine D3 receptor
D(2) dopamine receptor [12] = biological target: T1, D(2) dopamine receptor (Homo sapiens, UniProt P14416); assay: Agonist activity at human dopamine D2 receptor expressed in CHO cells assessed as stimulation of [35S]GTPgammaS binding relative to dopamine
T1 sequence (P14416 whole entry): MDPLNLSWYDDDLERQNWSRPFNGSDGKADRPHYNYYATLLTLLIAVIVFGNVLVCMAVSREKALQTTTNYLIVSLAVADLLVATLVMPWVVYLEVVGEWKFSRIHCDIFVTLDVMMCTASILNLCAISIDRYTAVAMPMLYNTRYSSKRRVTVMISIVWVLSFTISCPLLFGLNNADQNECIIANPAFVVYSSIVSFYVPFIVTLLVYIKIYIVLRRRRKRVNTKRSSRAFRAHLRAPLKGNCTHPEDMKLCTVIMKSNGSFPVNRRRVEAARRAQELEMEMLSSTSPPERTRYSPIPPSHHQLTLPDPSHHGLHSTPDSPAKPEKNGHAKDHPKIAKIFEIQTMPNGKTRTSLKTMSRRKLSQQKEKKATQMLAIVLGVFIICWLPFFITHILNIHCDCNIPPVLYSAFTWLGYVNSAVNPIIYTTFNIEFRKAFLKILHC

D(3) dopamine receptor [13] = biological target: D(3) dopamine receptor (Homo sapiens, UniProt P35462); assay: Agonist activity at human dopamine D3 receptor expressed in CHO cells assessed as stimulation of [35S]GTPgammaS binding; format: functional, cell-based
D(3) dopamine receptor (Homo sapiens, UniProt P35462), sequence (P35462 whole entry): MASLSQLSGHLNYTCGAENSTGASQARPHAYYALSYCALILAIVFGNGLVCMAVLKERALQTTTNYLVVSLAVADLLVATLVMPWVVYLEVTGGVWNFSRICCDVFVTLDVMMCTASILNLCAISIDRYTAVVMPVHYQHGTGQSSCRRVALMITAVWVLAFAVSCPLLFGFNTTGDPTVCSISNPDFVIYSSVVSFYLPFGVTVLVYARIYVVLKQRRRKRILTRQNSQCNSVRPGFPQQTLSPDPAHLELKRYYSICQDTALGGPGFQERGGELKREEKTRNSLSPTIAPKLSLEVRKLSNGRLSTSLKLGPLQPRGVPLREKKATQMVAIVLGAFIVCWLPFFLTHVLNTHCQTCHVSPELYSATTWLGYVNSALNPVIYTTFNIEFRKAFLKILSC

Rattus norvegicus [14] = assay: Antiparkinsonian activity in 6-OHDA-lesioned Sprague-Dawley rat assessed as stimulation of rotational activity at 3.28 mg/kg, ip measured for 7 hrs; format: functional, organism-based; parameters: dose 3.28 mg/kg; outline: as §2
D(2) dopamine receptor [15] = biological target: T1, D(2) dopamine receptor; assay: Agonist activity at human dopamine D2 receptor expressed in CHO cells assessed as stimulation of [35S]GTPgammaS binding
MN9D [16] = assay: Neuroprotective activity in mouse MN9D cells assessed as protection against MPP+-induced toxicity at 0.001 to 20 uM pretreated for 1 hr followed by MPP+-challenge measured after 24 hrs by MTT assay; format: functional, cell-based; outline: as §4
Rattus norvegicus [17] = assay: Antiparkinsonian activity in 6-OHDA-lesioned ip dosed Sprague-Dawley rat assessed as stimulation of rotational activity measured up to 12 hrs; format: functional, organism-based; outline: as §2
Rattus norvegicus [18] = assay: Antiparkinsonian activity in 6-OHDA-lesioned Sprague-Dawley rat assessed as stimulation of rotational activity measured as time required to reach peak effect at 6.56 mg/kg, ip; format: functional; conditions: route intraperitoneal; outline: as §2
Rattus norvegicus [19] = assay: Antiparkinsonian activity in 6-OHDA-lesioned Sprague-Dawley rat assessed as stimulation of rotational activity measured as time required to reach peak effect at 9.28 mg/kg, ip; format: functional; conditions: route intraperitoneal; outline: as §2
D(2) dopamine receptor [20] = biological target: T1, D(2) dopamine receptor; assay: Agonist activity at human dopamine D2 receptor expressed in CHO cells assessed as stimulation of [35S]GTPgammaS binding; format: functional, cell-based
Outline: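 [35S]GTPγS (1250 Ci/mmol) binding stimulated in CHO cells expressing human D2. EC50 is the concentration giving half-maximal stimulation. Means ± SEM of 3–6 experiments, each in triplicate.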

Rattus norvegicus [21] = assay: Antiparkinsonian activity in 6-OHDA-lesioned Sprague-Dawley rat assessed as stimulation of rotational activity at 9.28 mg/kg, ip measured for 10 hrs; format: functional, organism-based; parameters: dose 9.28 mg/kg; outline: as §2
Rattus norvegicus [22] = assay: Antiparkinsonian activity in 6-OHDA-lesioned Sprague-Dawley rat assessed as stimulation of rotational activity at 4.64 mg/kg, ip measured for 7 hrs; format: functional, organism-based; parameters: dose 4.64 mg/kg; outline: as §2
D(2) dopamine receptor [23] = biological target: T1, D(2) dopamine receptor; assay: Agonist activity at human dopamine D2 receptor expressed in CHO cells assessed as stimulation of [35S]GTPgammaS binding relative to dopamine; format: functional, cell-based
Outline: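 [35S]GTPγS (1250 Ci/mmol) binding stimulated in CHO cells expressing human D2. EC50 is the concentration giving half-maximal stimulation. […] Means ± SEM of 3–6 experiments, each in triplicate.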

SMILES | Ki (D(2) dopamine receptor [1]) [nM] | Ki (D(3) dopamine receptor [2]) [nM] | Ratio Ki (Rattus norvegicus [3]) | inhibition [5] | further results
CCCN(CCN1CCN(C(=O)c2ccc(-c3ccccc3)cc2)CC1)C1CCc2nc(N)sc2C1 (racemic) | 1670 | 9.58 | 174 |  | 
CCCN(CCN1CCN(c2ccc(-c3ccc(OC)cc3)cc2)CC1)C1CCc2nc(N)sc2C1 (racemic) | 213 | 1.41 | 151 |  | 
CCCN(CCC)CCc1cccc2c1CC(=O)N2 |  |  |  | Dose-dependent effect | Activity (Rattus norvegicus [4]): Active; Activity (Rattus norvegicus [6]): Active
CCCN(CCN1CCN(c2ccc(-c3ccccc3)cc2)CC1)[C@H]1CCc2nc(N)sc2C1 |  |  |  | Dose-dependent effect | Activity (Rattus norvegicus [7]): inactive; Activity (Rattus norvegicus [8]): inactive; Activity (MN9D [9]): Dose-dependent effect; Activity (Rattus norvegicus [10]): Active
CCCN(CCN1CCN(c2ccc(-c3cccc(OC)c3)cc2)CC1)C1CCc2nc(N)sc2C1 (racemic) | 464 | 2.11 | 220 |  | 
CCCN(CCN1CCN(c2ccc(-c3ccccc3OC)cc2)CC1)C1CCc2nc(N)sc2C1 (racemic) | 274 | 3.57 | 78 |  | 
CCCN(CCCCN1CCN(c2ccc(-c3cccc(O)c3)cc2)CC1)C1CCc2nc(N)sc2C1 (racemic) | 567 | 9.43 | 60 |  | 
CCCN(CCN1CCN(c2ccc(-c3cccc(O)c3)cc2)CC1)[C@@H]1CCc2nc(N)sc2C1 | 1510 | 19.7 | 76 |  | 
CCCN(CCN1CCN(c2ccc(-c3ccccc3O)cc2)CC1)C1CCc2nc(N)sc2C1 (racemic) | 208 | 1.8 | 115 |  | 
CCCN(CCN1CCN(c2ccc(-c3ccccc3)cc2)CC1)C1CCc2nc(N)ncc2C1 (racemic) | 735 | 3.65 | 201 |  | 
CCCN(CCN1CCN(c2ccc(-c3ccc(O)cc3)cc2)CC1)C1CCc2nc(N)sc2C1 (racemic) | 230 | 1.17 | 196 |  | 
O=C1O[C@H]([C@@H](O)CO)C(O)=C1O |  |  |  | Dose-dependent effect | 
CCCN(CCN1CCN(c2ccc(-c3cccc(OC)c3)cc2)CC1)[C@H]1CCc2nc(N)sc2C1 | 343 | 2.33 | 147 | Dose-dependent effect | Activity (Rattus norvegicus [11]): Active; Ratio EC50 (Homo sapiens): 10.8; Emax (D(2) dopamine receptor [12]): 105%; EC50 (D(3) dopamine receptor [13]): 3.42 nM; Activity (Rattus norvegicus [8]): Active; Activity (Rattus norvegicus [14]): Active; EC50 (D(2) dopamine receptor [15]): 36.8 nM; Activity (MN9D [16]): inactive; Activity (Rattus norvegicus [17]): Dose-dependent effect; Time (Rattus norvegicus [18]): 7.5 h
CCCN(CCN1CCN(c2ccc(-c3ccccc3)cc2O)CC1)C1CCc2nc(N)sc2C1 (racemic) | 70.6 | 2.35 | 30 |  | 
CCCN(CCN1CCN(c2ccc(-c3cccc(O)c3)cc2)CC1)[C@H]1CCc2nc(N)sc2C1 | 369 | 1.73 | 213 | Dose-dependent effect | Ratio EC50 (Homo sapiens): 159; Time (Rattus norvegicus [19]): 7.5 h; EC50 (D(2) dopamine receptor [20]): 15.9 nM; Activity (Rattus norvegicus [21]): Active; Activity (Rattus norvegicus [22]): Active; EC50 (D(3) dopamine receptor [13]): 0.1 nM; Activity (Rattus norvegicus [8]): Active; Activity (MN9D [9]): Dose-dependent effect; Emax (D(2) dopamine receptor [23]): 116%; Activity (Rattus norvegicus [17]): Dose-dependent effect
CCCN(CCN1CCN(c2ccc(-c3cccc(O)c3)cc2)CC1)C1CCc2nc(N)sc2C1 (racemic) | 347 | 1.2 | 289 |  | 
CCCN(CCN1CCN(c2ccc(-c3cccc(O)c3)cc2)CC1)C1CCc2nc(N)ncc2C1 (racemic) | 13100 | 67 | 196 |  | 
CCCN(CCN1CCN(c2ccc(-c3cccc(O)c3)cc2)CC1)[C@H]1CCc2c(O)cccc2C1 | 27.8 | 0.77 | 36 | Dose-dependent effect | 
